Data set [1] is described as follows: Bioavailability in rats after 5 mg/kg (i.v.) and 40 mg/kg (p.o.) administration. The class given is ADME, organism-based. The following applies: rat, in vivo, po. In short, it runs like this:
(§1)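 Male Sprague-Dawley rats; oral group starved 18 h, compared with iv dosing. Blood sampled up to 12 h, levels by GC/MS. Absolute oral availability F (po/iv) from ratio of AUCs of blood concentration–time curves, po n = 5, iv n = 3.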

A short description of data set [2]: Time taken to reach maximum concentration after administration of 10 umol/kg dose perorally. The format is ADME, organism-based. The settings on record: in vivo, po. In outline: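 Male Sprague-Dawley rats, starved 18 h for the oral arm, dosed iv or po. Blood sampled at intervals up to 12 h. Compound measured by GC/mass spectrometry against an internal standard, with a standard curve over 2–1000 pmol/mL in blank blood. tmax read from concentration–time curves, n = 4–6.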

For data set [3], the species on record is Rattus norvegicus. Kind of data set: The concentration yielding a half maximal decrease of the 5-HTP was determined in rat brain hemispheres. The class given is functional. In outline:
(§2)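 Reserpine-pretreated (5 mg/kg sc, 18 h) male Sprague-Dawley rats, 200–300 g; compounds in saline given sc. DOPA and 5-HTP in limbic system, striatum and hemispheres measured by HPLC with electrochemical detection. Dose–response curves of 4–6 doses (n = 4) per area, fitted to variable-slope sigmoid on log data to give ED50.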

A short description of data set [4]: Area under the curve after intravenous administration at a dose of 2 umol/kg. The class given is ADME. The settings on record: in vivo.
Data set [5] is filed under the species Rattus norvegicus. Kind of data set: Log concentration to inhibit 5-HTP accumulation was determined in rat limbic system. The class given is functional. In outline: as §2
Data set [6] relates to Rattus norvegicus. Kind of data set: The concentration yielding a half maximal decrease of the DOPA was determined in rat brain striatum; inactive at 3.1 umol/kg. The class given is functional, organism-based.
A short description of data set [7]: Time taken to reach maximum concentration after administration of 2 umol/kg dose intravenously. The class given is ADME, organism-based. The following applies: in vivo, iv.
The subject of data set [8] is Rattus norvegicus. Kind of data set: Ratio of the 5HTP-accumulation decrease in limbic regions of oral to that of sc administration. The class given is functional, Limbic system. In short, it runs like this: (§3)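 Ratio of ED50 for decrease of limbic 5-HTP accumulation after oral versus sc dosing in reserpine-pretreated rats; 5-HTP measured by HPLC with electrochemical detection.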

Data set [9] has as its system Rattus norvegicus. Kind of data set: Motor activity was measured by motility testing on injecting the compound subcutaneously into rats at the dose of 0.02 umol/kg (1a) and 3.5 umol/kg (1b).
Data set [10] is filed under the species Rattus norvegicus. Nature of the data set: The concentration yielding a half maximal decrease of the 5-HTP was determined in rat limbic system. The class given is functional. In outline:
as §2

Data set [11] is filed under the species Rattus norvegicus. Kind of data set: Log concentration to inhibit 5-HTP accumulation was determined in rat brain striatum. The class given is functional. In outline: as §2
Data set [12] is filed under the species Rattus norvegicus. Kind of data set: The concentration yielding a half maximal decrease of the 5-HTP was determined in rat brain striatum. The class given is functional. In outline:
as §2

Data set [13] deals with Rattus norvegicus. Nature of the data set: The concentration yielding a half maximal decrease of the DOPA was determined in rat brain hemispheres; inactive at 3.1 umol/kg. The class given is functional, organism-based. In short, it runs like this:
as §2

The next data set addresses D(2) dopamine receptor (Rattus norvegicus, UniProt P61169). Nature of the data set: Displacement of the radioligand [3H]spiperone from D2 receptor. In short, it runs like this: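 Rat striatal membranes in 50 mM potassium phosphate buffer, incubated with 0.5 nM [3H]spiperone (3 mg tissue) 10 min at 37 °C. Nonspecific binding defined with 10 μM 6,7-ADTN. IC50 converted to Ki by Cheng–Prusoff; 3–7 experiments, each concentration in triplicate.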

The subject of data set [14] is Rattus norvegicus. Nature of the data set: The concentration yielding a half maximal decrease of the DOPA was determined in rat limbic system; inactive at 3.1 umol/kg. The format is functional, organism-based.
Data set [15] is filed under the species Rattus norvegicus. Kind of data set: Log concentration to inhibit 5-HTP accumulation was determined in rat brain hemispheres. The class given is functional. In short, it runs like this: as §2
The nature of data set [16]: Half life in plasma after administration of 2 umol/kg dose perorally. The class given is ADME, organism-based. The following applies: po.
Data set [17] can be described thus: Maximum concentration in plasma after administration of 10 umol/kg dose perorally. The class given is ADME, organism-based. The settings on record: po. Further details: dose 10 umol/kg, route oral. In outline: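 Male Sprague-Dawley rats starved 18 h, dosed orally. Blood samples over up to 12 h, drug quantified by GC/MS against internal standard (2–1000 pmol/mL standard curve). Cmax read from concentration–time curve; SEM, n = 4–6.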

The nature of data set [18]: Maximum concentration in plasma after administration of 2 umol/kg dose intravenously. The class given is ADME, organism-based. Further details: dose 2 umol/kg, route intravenous. The following applies: iv.
The test system of data set [19] is Rattus norvegicus. Kind of data set: The concentration yielding a half maximal decrease of the DOPA was determined in rat brain hemispheres; inactive at 12.5 umol/kg. The class given is functional, organism-based. In short, it runs like this: as §2
The test system of data set [20] is Rattus norvegicus. Nature of the data set: Ratio of the 5HTP-accumulation decrease in limbic regions after sc and po administration at 10 umol/kg. The format is functional, Limbic system. In outline:
as §3

A short description of data set [21]: Bioavailability in rat (dose 10 uM/kg). The class given is ADME, organism-based. The following applies: in vivo. In short, it runs like this: as §1
The species named for data set [22] is Rattus norvegicus. Nature of the data set: The concentration yielding a half maximal decrease of the DOPA was determined in rat limbic system. The class given is functional.
Data set [23] has as its system Rattus norvegicus. Nature of the data set: Motor activity was measured by motility testing on injecting the compound subcutaneously into rats at the dose of 12.5 umol/kg. The format is functional. In outline: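 Rats given reserpine 5 mg/kg sc 18 h beforehand, then test compound sc in neck (n = 4). Placed singly in photocell motility meters straight after dosing; counts recorded for 30 min, gross behaviour observed throughout. Value as counts/30 min with SEM.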

Data set [24] relates to Rattus norvegicus. Nature of the data set: The concentration yielding a half maximal decrease of the DOPA was determined in rat brain striatum; inactive at 12.5 umol/kg. The class given is functional, organism-based.
The species entered for data set [25] is Rattus norvegicus. Kind of data set: Log concentration to inhibit DOPA accumulation was determined in rat limbic system. The format is functional. In short, it runs like this:
as §2

Data set [26] in a line: Half life in plasma after administration of 2 umol/kg dose intravenously. The class given is ADME, organism-based. The following applies: iv.

Active and inactive are the calls of the source. The rule behind the calls is not given here.

Sequence of D(2) dopamine receptor (P61169 whole entry): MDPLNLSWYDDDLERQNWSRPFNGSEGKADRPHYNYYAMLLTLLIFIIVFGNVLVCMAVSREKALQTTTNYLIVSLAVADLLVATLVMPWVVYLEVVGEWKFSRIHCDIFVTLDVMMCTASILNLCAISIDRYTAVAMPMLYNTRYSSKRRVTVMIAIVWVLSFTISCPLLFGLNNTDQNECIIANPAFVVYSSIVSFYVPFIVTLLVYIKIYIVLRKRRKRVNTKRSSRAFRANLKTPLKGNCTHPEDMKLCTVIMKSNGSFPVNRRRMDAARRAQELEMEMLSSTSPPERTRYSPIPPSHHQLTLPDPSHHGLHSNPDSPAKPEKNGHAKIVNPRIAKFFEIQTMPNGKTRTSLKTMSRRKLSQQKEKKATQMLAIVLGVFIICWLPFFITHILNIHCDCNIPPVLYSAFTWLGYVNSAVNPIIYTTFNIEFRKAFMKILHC

By bioavailability is commonly meant dose-corrected exposure relative to a reference, in per cent. A low value points to little systemic uptake. Usually Tmax stands for the time from dosing to the highest level. A word on the Ki: it is a measure of affinity in units of concentration, obtained from inhibition or displacement. A low value points to a stronger hold on the target. The half-life is how long it takes for the measured level to halve. As a reminder, the Cmax is the peak of the concentration-time curve. For the molecule `CCCN(CCC)[C@@H]1CCc2ccc3[nH]cc(C=O)c3c2C1`, the bioavailability in data set [1] was 46%. The Tmax is 150 min in data set [2] and 2 min in [7]. Also, the ED50 in the data set listed under Rattus norvegicus [3] was 0.45 µmol/kg; in the data set with Rattus norvegicus [8], 15%; in the data set filed under Rattus norvegicus [10], 0.072 µmol/kg; in the data set listed under Rattus norvegicus [12], 0.12 µmol/kg. Also, the AUC in [4] amounted to 431 pM/kg. In addition, the pED50 in the data set filed under Rattus norvegicus [5] worked out at 7.14; in the data set listed under Rattus norvegicus [11], 6.91; in the data set filed under Rattus norvegicus [15], 6.34. Also, the ED50 entry with Rattus norvegicus [6], in the data set with Rattus norvegicus [13] and with Rattus norvegicus [14] was “inactive” throughout. This molecule showed a Counts/30 min in the data set on Rattus norvegicus [9] of 162. Moreover, at D(2) dopamine receptor, the inhibition constant Ki turned out to be 382 nM. The same molecule showed a half-life in [16] of 90 min. In addition, the Cmax in [17] amounted to 108 nM; in [18], 712 nM.
On to `CCCN(CCC)[C@H]1CCc2ccc3[nH]cc(C=O)c3c2C1`, for which the ED50 entry in the data set with Rattus norvegicus [19] and with Rattus norvegicus [24] was “inactive” each time. Besides, the ED50 in the data set with Rattus norvegicus [20] amounted to 18%; in the data set listed under Rattus norvegicus [3], 0.032 µmol/kg; in the data set listed under Rattus norvegicus [22], 4.33 µmol/kg; in the data set filed under Rattus norvegicus [10] it was 0.11 µmol/kg; in the data set filed under Rattus norvegicus [12] it was 0.052 µmol/kg. In addition, the time to peak (Tmax) in [2] is 48 min; in data set [7], 2 min. Further, the bioavailability in data set [21] worked out at 72%. The same molecule returned an AUC in data set [4] of 607 pM/kg. Besides, the pED50 in the data set listed under Rattus norvegicus [5] is given as 6.94; in the data set filed under Rattus norvegicus [25], 5.36; in the data set filed under Rattus norvegicus [11], 8.28; in the data set listed under Rattus norvegicus [15] it was 7.49. Moreover, the Counts/30 min with Rattus norvegicus [23] is listed as 413. On D(2) dopamine receptor, this molecule showed a Ki of 3590 nM. Also, the Cmax in [17] stood at 606 nM; in [18], 849 nM. The molecule further gave a half-life in [26] of 60 min.

The values are drawn from ChEMBL document CHEMBL1127349, “6,7,8,9-Tetrahydro-N,N-di-n-propyl-3H-benzindol-8-amines. Derivatives as potent and orally active serotonin 5-HT1A receptor agonists” (J Med Chem, 1994).
